Converted amounts (≈) assume the structure as drawn. The source made the active and inactive calls. The calls are words filed in the database; no cut-off is given here.
Tests used:
[1] = test system: Candida albicans; experiment: microbe, parasite or virus in culture; type: functional; conditions: 7781
[2] = test system: Cryptococcus neoformans; experiment: microbe, parasite or virus in culture; type: functional; conditions: H99, time 72 hrs
[3] = test system: Candida albicans; experiment: Antifungal activity against fluconazole-sensitive Candida albicans 9770 assessed as inhibition of fungal growth; type: functional
[4] = test system: Candida albicans; experiment: Antifungal activity against fluconazole-sensitive Candida albicans SC5314 assessed as inhibition of fungal growth; type: functional
[5] = test system: Candida tropicalis; experiment: microbe, parasite or virus in culture; type: functional; conditions: 3890, time 48 hrs
[6] = test system: Candida tropicalis; experiment: microbe, parasite or virus in culture; type: functional; conditions: 5008, time 48 hrs
[7] = test system: Candida albicans; experiment: microbe, parasite or virus in culture; type: functional; conditions: 0304103
[8] = test system: Candida albicans; experiment: microbe, parasite or virus in culture; type: functional; conditions: 4108
[9] = test system: Candida albicans; experiment: Antifungal activity against fluconazole-sensitive Candida albicans 10061 assessed as inhibition of fungal growth; type: functional
[10] = test system: Cryptococcus neoformans; experiment: Inhibition of capsule formation in Cryptococcus neoformans H99 assessed as reduction in capsule size at 50 ug/ml incubated for 24 hrs by laser scanning confocal microscopic analysis; type: functional; conditions: dose 50.0 µg/ml
Method in brief: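 Exponential-phase C. neoformans H99 from YEPD resuspended in PBS at 1 × 10⁷ cells/mL. Suspension placed in wells with FBS plus DMEM and compound at several concentrations; untreated group as control. Kept 24 h at 37 °C under 10% CO₂. Cells mixed with India ink and imaged by confocal microscopy at 63×, 10 random fields. Whole-cell and cell-body diameters measured to derive capsule size.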

[11] = test system: Candida tropicalis; experiment: Downregulation of ERG11 mRNA expression in Candida tropicalis 5008 at 4 ug/ml measured after 24 hrs by qRT-PCR analysis; type: functional; conditions: dose 4.0 µg/ml
Method in brief: (§1)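 Exponential-phase C. tropicalis 5008 inoculated into 10 mL YPD with compound at several concentrations, DMSO as blank control. Incubated 35 °C for 24 h. Total RNA isolated on columns and reverse-transcribed. Real-time RT-PCR with ACT1 as internal control. Mean of 3 independent assays ± SD.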

[12] = test system: Candida tropicalis; experiment: Antifungal activity against fluconazole-resistant Candida tropicalis 5008 assessed as inhibition of cell proliferation at 32 ug/ml measured for 48 hrs by time growth curve assay; type: functional, organism-based; conditions: dose 32.0 µg/ml
Method in brief: (§2)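 Exponential-phase cells from YEPD resuspended in 3 mL fresh RPMI 1640 at 1 × 10⁵ cells/mL (C. tropicalis 5008) or 1 × 10⁶ cells/mL (C. neoformans H99). Compound at several concentrations; cultures shaken at 240 rpm, 30 °C. Growth read as OD₆₃₀ at 0, 6, 12, 24, 36 and 48 h. Done in triplicate.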

[13] = test system: Cryptococcus neoformans; experiment: Inhibition of biofilm formation in Cryptococcus neoformans H99 at 8 ug/ml incubated for 24 hrs by XTT reduction assay; type: functional, organism-based; conditions: dose 8.0 µg/ml
[14] = test system: Cryptococcus neoformans; experiment: Antifungal activity against fluconazole-sensitive Cryptococcus neoformans H99 assessed as inhibition of cell proliferation at 2 to 8 ug/ml measured for 48 hrs by time growth curve assay; type: functional, organism-based; conditions: dose 2-8 µg/ml
Method in brief: as §2

[15] = test system: Cryptococcus neoformans; experiment: Antifungal activity against Cryptococcus neoformans H99 infected in ICR mouse model assessed as reduction in fungal burden in brain at 20 mg/kg, po administered once a day for 5 days; type: functional, organism-based; conditions: time 5.0 day
Method in brief: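 Immunosuppression by intraperitoneal cyclophosphamide 24 h before infection. Infected on day 0 by intravenous 2 × 10⁵ CFU C. neoformans H99. Oral treatment once daily for 5 consecutive days, starting 24 h post infection; saline group as blank. Brains taken on day 6 and homogenized, dilutions plated on SDA at 35 °C for 48 h. Colonies counted for burden; groups compared by ANOVA.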

[16] = test system: Cryptococcus neoformans; experiment: Downregulation of CAP59 gene expression in Cryptococcus neoformans H99 at 2 ug/ml measured after 24 hrs by qRT-PCR analysis; type: functional; conditions: dose 2.0 µg/ml
Method in brief: (§3)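 Exponential-phase C. neoformans H99 inoculated into 50 mL YPD with compound. Incubated 35 °C for 24 h, then cultures ground in liquid nitrogen for RNA isolation. Transcript levels of capsule-associated genes quantified by RT-qPCR. Three independent experiments, mean ± SD, t-test.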

[17] = test system: Candida tropicalis; experiment: Downregulation of MDR1 mRNA expression in Candida tropicalis 5008 at 4 ug/ml measured after 24 hrs by qRT-PCR analysis; type: functional; conditions: dose 4.0 µg/ml
Method in brief: as §1

[18] = test system: Candida tropicalis; experiment: Downregulation of CDR1 mRNA expression in Candida tropicalis 5008 at 4 ug/ml measured after 24 hrs by qRT-PCR analysis; type: functional; conditions: dose 4.0 µg/ml
Method in brief: as §1

[19] = test system: Candida tropicalis; experiment: Antifungal activity against Candida tropicalis 5008 assessed as inhibition of fungal filamentation by measuring reduction in hyphae formation at 8 ug/ml incubated for 7 hrs by cell inverted imaging microscopic analysis; type: functional, organism-based; conditions: dose 8.0 µg/ml
Method in brief: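 C. tropicalis 5008 grown to exponential phase in YEPD, diluted to 1 × 10⁵ CFU/mL in spider medium and dosed at several concentrations, with an untreated group for comparison. Incubated 37 °C for 7 h. Cell morphology recorded on a live-cell inverted microscope.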

[20] = test system: Cryptococcus neoformans; experiment: Downregulation of CAP10 gene expression in Cryptococcus neoformans H99 at 2 ug/ml measured after 24 hrs by qRT-PCR analysis; type: functional; conditions: dose 2.0 µg/ml
Method in brief: as §3

[21] = Inhibition of HDAC in Candida tropicalis 5008 using Boc-Lys(Ac)-AMC as substrate preincubated with protoplast for 12 hrs followed by incubation with substrate for 6 hrs by fluorimetric assay
Method in brief: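 Whole-cell assay on C. tropicalis 5008, 100 mg wet weight of exponential-phase cells. Cell wall removed with snailase to give protoplasts, which were dispersed in PBS. Protoplasts incubated with compound at 35 °C for 12 h. Boc-Lys(Ac)-AMC then added to a final 30 µM and incubated 37 °C for 6 h. Stop solution added, 37 °C for 2 h. Fluorescence read at Ex 360/Em 460 nm and converted to HDAC inhibition rate.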

Structure (SMILES)	MIC80 [1] [µg/mL]	MIC80 [2] [µg/mL]	MIC80 [3] [µg/mL]	MIC80 [4] [µg/mL]	MIC80 [5] [µg/mL]	MIC80 [6] [µg/mL]	MIC80 [7] [µg/mL]	MIC80 [8] [µg/mL]	MIC80 [9] [µg/mL]	further results
O=C(CCCCCCn1ncn(-c2ccc(CN3CCN(CC(O)(Cn4cncn4)c4ccc(F)cc4F)CC3)cc2)c1=O)NO (centres undefined)	32 (≈ 50 µM)	64 (≈ 100 µM)	> 64	> 64	> 64	> 64	> 64			
CCC(C)n1ncn(-c2ccc(N3CCN(c4ccc(OCC5COC(Cn6cncn6)(c6ccc(Cl)cc6Cl)O5)cc4)CC3)cc2)c1=O (centres undefined) [ITRACONAZOLE]	> 64	0.125 (≈ 0.177 µM)		0.5 (≈ 0.709 µM)	> 64	> 64	> 64	> 64		
O=C(CCCCCOc1ccc(CN2CCN(CC(O)(Cn3cncn3)c3ccc(F)cc3F)CC2)cc1)NO (centres undefined)	2 (≈ 3.58 µM)	8 (≈ 14.3 µM)	32 (≈ 57.3 µM)	1 (≈ 1.79 µM)	2 (≈ 3.58 µM)	1 (≈ 1.79 µM)	32 (≈ 57.3 µM)	16 (≈ 28.6 µM)	> 64	
OC(Cn1cncn1)(Cn1cncn1)c1ccc(F)cc1F [FLUCONAZOLE]	> 64	2 (≈ 6.53 µM)	> 64	0.5 (≈ 1.63 µM)	0.5 (≈ 1.63 µM)	> 64	> 64	> 64	> 64	inhibition [10]: Active; inhibition [11]: Active; Activity [12]: Active; inhibition [13]: Active; Activity [14]: Active; Activity [15]: Active; inhibition [16]: inactive; inhibition [17]: Active; inhibition [18]: Active; Activity [19]: Active; inhibition [20]: inactive
O=C(CCCCOc1ccc(CN2CCN(CC(O)(Cn3cncn3)c3ccc(F)cc3F)CC2)cc1)NO (centres undefined)	4 (≈ 7.34 µM)	8 (≈ 14.7 µM)	> 64	1 (≈ 1.84 µM)	2 (≈ 3.67 µM)	4 (≈ 7.34 µM)	8 (≈ 14.7 µM)	32 (≈ 58.8 µM)	> 64	
O=C(Cc1ccc(OCCCCN2CCN(CC(O)(Cn3cncn3)c3ccc(F)cc3F)CC2)cc1)NO (centres undefined)	> 64	32 (≈ 58.8 µM)	> 64	> 64	32 (≈ 58.8 µM)	> 64	32 (≈ 58.8 µM)	> 64	> 64	
O=C(CCCCCCOc1ccc(CN2CCN(CC(O)(Cn3cncn3)c3ccc(F)cc3F)CC2)cc1)NO (centres undefined)	1 (≈ 1.75 µM)	0.5 (≈ 0.873 µM)	32 (≈ 55.9 µM)	1 (≈ 1.75 µM)	2 (≈ 3.49 µM)	0.5 (≈ 0.873 µM)	16 (≈ 27.9 µM)	8 (≈ 14 µM)	32 (≈ 55.9 µM)	
O=C(Cc1ccc(OCCCCCN2CCN(CC(O)(Cn3cncn3)c3ccc(F)cc3F)CC2)cc1)NO (centres undefined)	> 64	32 (≈ 57.3 µM)	> 64	32 (≈ 57.3 µM)	4 (≈ 7.16 µM)	> 64	> 64	> 64	> 64	
O=C(NO)c1ccc(CCCCn2ncn(-c3ccc(CN4CCN(CC(O)(Cn5cncn5)c5ccc(F)cc5F)CC4)cc3)c2=O)cc1 (centres undefined)	16 (≈ 23.3 µM)	8 (≈ 11.6 µM)	> 64	> 64	> 64	> 64	> 64	> 64	> 64	
O=C(CCCCCCC(=O)Nc1ccccc1)NO [VORINOSTAT]										IC50 [21]: 3.56 µM
O=C(CCCCCCCn1ncn(-c2ccc(CN3CCN(CC(O)(Cn4cncn4)c4ccc(F)cc4F)CC3)cc2)c1=O)NO (centres undefined)	64 (≈ 97.9 µM)	32 (≈ 48.9 µM)	> 64	> 64	> 64	> 64	64 (≈ 97.9 µM)			
O=C(CCCOc1ccc(CN2CCN(CC(O)(Cn3cncn3)c3ccc(F)cc3F)CC2)cc1)NO (centres undefined)	8 (≈ 15.1 µM)	8 (≈ 15.1 µM)	> 64	4 (≈ 7.54 µM)	4 (≈ 7.54 µM)	4 (≈ 7.54 µM)	8 (≈ 15.1 µM)	16 (≈ 30.2 µM)	32 (≈ 60.3 µM)	
O=C(Cc1ccc(OCCCOc2ccc(CN3CCN(CC(O)(Cn4cncn4)c4ccc(F)cc4F)CC3)cc2)cc1)NO (centres undefined)	4 (≈ 6.28 µM)	4 (≈ 6.28 µM)	> 64	4 (≈ 6.28 µM)	2 (≈ 3.14 µM)	32 (≈ 50.3 µM)	32 (≈ 50.3 µM)	32 (≈ 50.3 µM)	> 64	
O=C(Cc1ccc(OCCCCCCN2CCN(CC(O)(Cn3cncn3)c3ccc(F)cc3F)CC2)cc1)NO (centres undefined)	4 (≈ 6.98 µM)	16 (≈ 27.9 µM)	16 (≈ 27.9 µM)	16 (≈ 27.9 µM)	2 (≈ 3.49 µM)	4 (≈ 6.98 µM)	16 (≈ 27.9 µM)	16 (≈ 27.9 µM)	16 (≈ 27.9 µM)	
O=C(Cc1ccc(OCCCn2ncn(-c3ccc(CN4CCN(CC(O)(Cn5cncn5)c5ccc(F)cc5F)CC4)cc3)c2=O)cc1)NO (centres undefined)	2 (≈ 2.84 µM)	2 (≈ 2.84 µM)	32 (≈ 45.5 µM)	2 (≈ 2.84 µM)	2 (≈ 2.84 µM)	16 (≈ 22.7 µM)	2 (≈ 2.84 µM)	4 (≈ 5.68 µM)	32 (≈ 45.5 µM)	
C[C@@H](c1ncncc1F)[C@](O)(Cn1cncn1)c1ccc(F)cc1F [VORICONAZOLE]	> 64	0.0625 (≈ 0.179 µM)		< 0.125	> 64	> 64	> 64	> 64		
